In brackets after ≈: the same amount, converted by molar mass.
Key:
Staphylococcus aureus [1] = test: Antibacterial activity against Staphylococcus aureus at 25 ug/ml incubated for 24 hrs by agar well diffusion method; type: functional; settings: read-out: DIZ
How it was run: (§1)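 Bacteria grown in nutrient broth at 37 °C for 24 h, then subcultured at room temperature. Compounds dissolved in DMSO at 5 mg mL⁻¹ and 5–20 µL added to 6 mm wells, giving 25, 50, 75, 100 µg per well. Gentamicin was the positive control and DMSO the negative control. Plates held at 37 °C for 24 h, then inhibition zone diameter (mm) measured. Values are means of three determinations.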

Staphylococcus aureus [2] = test: Antibacterial activity against Staphylococcus aureus at 50 ug/ml incubated for 24 hrs by agar well diffusion method; type: functional; settings: read-out: DIZ; how it was run: as §1
Staphylococcus aureus [3] = test: Antibacterial activity against Staphylococcus aureus at 75 ug/ml incubated for 24 hrs by agar well diffusion method; type: functional; settings: read-out: DIZ; how it was run: as §1
Staphylococcus aureus [4] = test: Antibacterial activity against Staphylococcus aureus at 100 ug/ml incubated for 24 hrs by agar well diffusion method; type: functional; settings: read-out: DIZ; how it was run: as §1
Bacillus subtilis [5] = test: Antibacterial activity against Bacillus subtilis at 25 ug/ml incubated for 24 hrs by agar well diffusion method; type: functional; settings: read-out: DIZ; how it was run: as §1
Bacillus subtilis [6] = test: Antibacterial activity against Bacillus subtilis at 50 ug/ml incubated for 24 hrs by agar well diffusion method; type: functional; settings: read-out: DIZ; how it was run: as §1
Bacillus subtilis [7] = test: Antibacterial activity against Bacillus subtilis at 75 ug/ml incubated for 24 hrs by agar well diffusion method; type: functional; settings: read-out: DIZ; how it was run: as §1
Bacillus subtilis [8] = test: Antibacterial activity against Bacillus subtilis at 100 ug/ml incubated for 24 hrs by agar well diffusion method; type: functional; settings: read-out: DIZ; how it was run: as §1
Escherichia coli [9] = test: Antibacterial activity against Escherichia coli at 25 ug/ml incubated for 24 hrs by agar well diffusion method; type: functional; settings: read-out: DIZ; how it was run: as §1
Escherichia coli [10] = test: Antibacterial activity against Escherichia coli at 50 ug/ml incubated for 24 hrs by agar well diffusion method; type: functional; settings: read-out: DIZ; how it was run: as §1
Escherichia coli [11] = test: Antibacterial activity against Escherichia coli at 75 ug/ml incubated for 24 hrs by agar well diffusion method; type: functional; settings: read-out: DIZ; how it was run: as §1
Escherichia coli [12] = test: Antibacterial activity against Escherichia coli at 100 ug/ml incubated for 24 hrs by agar well diffusion method; type: functional; settings: read-out: DIZ; how it was run: as §1
Klebsiella pneumoniae [13] = test: Antibacterial activity against Klebsiella pneumoniae at 25 ug/ml incubated for 24 hrs by agar well diffusion method; type: functional; settings: read-out: DIZ; how it was run: as §1
Klebsiella pneumoniae [14] = test: Antibacterial activity against Klebsiella pneumoniae at 50 ug/ml incubated for 24 hrs by agar well diffusion method; type: functional; settings: read-out: DIZ; how it was run: as §1
Klebsiella pneumoniae [15] = test: Antibacterial activity against Klebsiella pneumoniae at 75 ug/ml incubated for 24 hrs by agar well diffusion method; type: functional; settings: read-out: DIZ; how it was run: as §1
Klebsiella pneumoniae [16] = test: Antibacterial activity against Klebsiella pneumoniae at 100 ug/ml incubated for 24 hrs by agar well diffusion method; type: functional; settings: read-out: DIZ; how it was run: as §1
Aspergillus niger [17] = test: Antifungal activity against Aspergillus niger at 25 ug/ml incubated for 48 hrs by agar well diffusion method; type: functional; settings: read-out: DIZ
How it was run: (§2)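 Compounds dissolved in DMSO at 5 mg mL⁻¹ and 5–20 µL added to 6 mm wells, giving 25, 50, 75, 100 µg per well. Bavistin was the positive control and DMSO the negative control. Plates incubated at 28 °C for 48 h, then inhibition zone diameter (mm) measured. Values are means of three determinations.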

Aspergillus niger [18] = test: Antifungal activity against Aspergillus niger at 50 ug/ml incubated for 48 hrs by agar well diffusion method; type: functional; settings: read-out: DIZ; how it was run: as §2
Aspergillus niger [19] = test: Antifungal activity against Aspergillus niger at 75 ug/ml incubated for 48 hrs by agar well diffusion method; type: functional; settings: read-out: DIZ; how it was run: as §2
Aspergillus niger [20] = test: Antifungal activity against Aspergillus niger at 100 ug/ml incubated for 48 hrs by agar well diffusion method; type: functional; settings: read-out: DIZ; how it was run: as §2
Candida albicans [21] = test: Antifungal activity against Candida albicans at 25 ug/ml incubated for 48 hrs by agar well diffusion method; type: functional; settings: read-out: DIZ; how it was run: as §2
Candida albicans [22] = test: Antifungal activity against Candida albicans at 50 ug/ml incubated for 48 hrs by agar well diffusion method; type: functional; settings: read-out: DIZ; how it was run: as §2
Candida albicans [23] = test: Antifungal activity against Candida albicans at 75 ug/ml incubated for 48 hrs by agar well diffusion method; type: functional; settings: read-out: DIZ; how it was run: as §2
Candida albicans [24] = test: Antifungal activity against Candida albicans at 100 ug/ml incubated for 48 hrs by agar well diffusion method; type: functional; settings: read-out: DIZ; how it was run: as §2
Fusarium oxysporum [25] = test: Antifungal activity against Fusarium oxysporum at 25 ug/ml incubated for 48 hrs by agar well diffusion method; type: functional; settings: read-out: DIZ; how it was run: as §2
Fusarium oxysporum [26] = test: Antifungal activity against Fusarium oxysporum at 50 ug/ml incubated for 48 hrs by agar well diffusion method; type: functional; settings: read-out: DIZ; how it was run: as §2
Fusarium oxysporum [27] = test: Antifungal activity against Fusarium oxysporum at 75 ug/ml incubated for 48 hrs by agar well diffusion method; type: functional; settings: read-out: DIZ; how it was run: as §2
Fusarium oxysporum [28] = test: Antifungal activity against Fusarium oxysporum at 100 ug/ml incubated for 48 hrs by agar well diffusion method; type: functional; settings: read-out: DIZ; how it was run: as §2
Staphylococcus aureus [29] = test: Antibacterial activity against Staphylococcus aureus incubated for 24 hrs by microdilution method; type: functional
Bacillus subtilis [30] = test: Antibacterial activity against Bacillus subtilis incubated for 24 hrs by microdilution method; type: functional
Escherichia coli [31] = test: Antibacterial activity against Escherichia coli incubated for 24 hrs by microdilution method; type: functional
Klebsiella pneumoniae [32] = test: Antibacterial activity against Klebsiella pneumoniae incubated for 24 hrs by microdilution method; type: functional
Aspergillus niger [33] = test: Antifungal activity against Aspergillus niger incubated for 48 to 72 hrs by microdilution method; type: functional
How it was run: (§3)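 Sabouraud agar plates inoculated with fungal suspension at 10⁵ CFU mL⁻¹ plus serially diluted compounds and bavistin reference, both in DMSO. Incubated at 25 °C for 48–72 h. MIC is the lowest concentration completely inhibiting growth. Values are means of three determinations.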

Candida albicans [34] = test: Antifungal activity against Candida albicans incubated for 48 to 72 hrs by microdilution method; type: functional; how it was run: as §3
Fusarium oxysporum [35] = test: Antifungal activity against Fusarium oxysporum incubated for 48 to 72 hrs by microdilution method; type: functional; how it was run: as §3
Staphylococcus aureus [36] = test: Induction of cell membrane damage in Staphylococcus aureus assessed as cell content leakage at MIC by spectrophotometric method; type: functional, organism-based; settings: TDE = time-dependent effect
How it was run: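 Log-phase S. aureus inoculated into 0.1% sterile peptone water, with an untreated control, and held at 37 °C for 0, 30, 60 and 120 min. 1 mL of broth centrifuged and supernatant OD read at 260 nm to measure released DNA. Run in triplicate, repeated three times.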

Erythrocyte = test: Anti-inflammatory activity in human RBC assessed as inhibition of hypotonic solution-induced hemolysis after 10 mins by spectrophotometric method; type: functional, cell-based
How it was run: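 Human blood (heparinized) washed with 0.9% saline, packed cells made into a 40% v/v stock in isotonic phosphate buffer (154 mM NaCl, 10 mM sodium phosphate, pH 7.4). Stock RBC mixed with hypotonic buffer (50 mM NaCl, 10 mM phosphate, pH 7.4) plus sample at 20–100 µg mL⁻¹.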

| SMILES | zone of inhibition at 25 µg/mL (Staphylococcus aureus [1]) [mm] | zone of inhibition at 50 µg/mL (Staphylococcus aureus [2]) [mm] | zone of inhibition at 75 µg/mL (Staphylococcus aureus [3]) [mm] | zone of inhibition at 100 µg/mL (Staphylococcus aureus [4]) [mm] | zone of inhibition at 25 µg/mL (Bacillus subtilis [5]) [mm] | zone of inhibition at 50 µg/mL (Bacillus subtilis [6]) [mm] | zone of inhibition at 75 µg/mL (Bacillus subtilis [7]) [mm] | zone of inhibition at 100 µg/mL (Bacillus subtilis [8]) [mm] | zone of inhibition at 25 µg/mL (Escherichia coli [9]) [mm] | zone of inhibition at 50 µg/mL (Escherichia coli [10]) [mm] | zone of inhibition at 75 µg/mL (Escherichia coli [11]) [mm] | zone of inhibition at 100 µg/mL (Escherichia coli [12]) [mm] | zone of inhibition at 25 µg/mL (Klebsiella pneumoniae [13]) [mm] | zone of inhibition at 50 µg/mL (Klebsiella pneumoniae [14]) [mm] | zone of inhibition at 75 µg/mL (Klebsiella pneumoniae [15]) [mm] | zone of inhibition at 100 µg/mL (Klebsiella pneumoniae [16]) [mm] | zone of inhibition at 25 µg/mL (Aspergillus niger [17]) [mm] | zone of inhibition at 50 µg/mL (Aspergillus niger [18]) [mm] | zone of inhibition at 75 µg/mL (Aspergillus niger [19]) [mm] | zone of inhibition at 100 µg/mL (Aspergillus niger [20]) [mm] | further results |
| --- | --- | --- | --- | --- | --- | --- | --- | --- | --- | --- | --- | --- | --- | --- | --- | --- | --- | --- | --- | --- | --- |
| CC(C)(C)OC(=O)N1CCC[C@H]1C(=O)Oc1ccc2c(=O)c3ccccc3oc2c1 | 17 | 24 | 29 | 33 | 15 | 24 | 31 | 35 | 17 | 26 | 31 | 36 | 13 | 21 | 27 | 32 | 17 | 24 | 30 | 33 | zone of inhibition at 25 µg/mL (Candida albicans [21]): 16 mm; zone of inhibition at 50 µg/mL (Candida albicans [22]): 22 mm; zone of inhibition at 75 µg/mL (Candida albicans [23]): 27 mm; zone of inhibition at 100 µg/mL (Candida albicans [24]): 34 mm; zone of inhibition at 25 µg/mL (Fusarium oxysporum [25]): 20 mm; zone of inhibition at 50 µg/mL (Fusarium oxysporum [26]): 24 mm; zone of inhibition at 75 µg/mL (Fusarium oxysporum [27]): 29 mm; zone of inhibition at 100 µg/mL (Fusarium oxysporum [28]): 35 mm; MIC (Staphylococcus aureus [29]): 27 mg/L (≈ 65.9 µM); MIC (Bacillus subtilis [30]): 26 mg/L (≈ 63.5 µM); MIC (Escherichia coli [31]): 25 mg/L (≈ 61.1 µM); MIC (Klebsiella pneumoniae [32]): 24 mg/L (≈ 58.6 µM); MIC (Aspergillus niger [33]): 29 mg/L (≈ 70.8 µM); MIC (Candida albicans [34]): 24 mg/L (≈ 58.6 µM); MIC (Fusarium oxysporum [35]): 25 mg/L (≈ 61.1 µM); Activity (Staphylococcus aureus [36]): Tde; IC50 (Erythrocyte): 34 mg/L (≈ 83 µM) |
| Cl.N[C@@H](Cc1ccccc1)C(=O)Oc1ccc2c(=O)c3ccccc3oc2c1 | 22 | 27 | 34 | 38 | 22 | 27 | 34 | 38 | 20 | 27 | 34 | 37 | 23 | 29 | 34 | 40 | 20 | 30 | 36 | 41 | zone of inhibition at 25 µg/mL (Candida albicans [21]): 24 mm; zone of inhibition at 50 µg/mL (Candida albicans [22]): 28 mm; zone of inhibition at 75 µg/mL (Candida albicans [23]): 34 mm; zone of inhibition at 100 µg/mL (Candida albicans [24]): 40 mm; zone of inhibition at 25 µg/mL (Fusarium oxysporum [25]): 20 mm; zone of inhibition at 50 µg/mL (Fusarium oxysporum [26]): 25 mm; zone of inhibition at 75 µg/mL (Fusarium oxysporum [27]): 30 mm; zone of inhibition at 100 µg/mL (Fusarium oxysporum [28]): 36 mm; MIC (Staphylococcus aureus [29]): 22 mg/L; MIC (Bacillus subtilis [30]): 22 mg/L; MIC (Escherichia coli [31]): 22 mg/L; MIC (Klebsiella pneumoniae [32]): 24 mg/L; MIC (Aspergillus niger [33]): 26 mg/L; MIC (Candida albicans [34]): 28 mg/L; MIC (Fusarium oxysporum [35]): 26 mg/L; IC50 (Erythrocyte): 38 mg/L |
| Cl.O=C(Oc1ccc2c(=O)c3ccccc3oc2c1)[C@@H]1CCCN1 | 20 | 27 | 31 | 35 | 18 | 26 | 32 | 37 | 20 | 25 | 32 | 39 | 18 | 28 | 33 | 38 | 17 | 24 | 30 | 33 | zone of inhibition at 25 µg/mL (Candida albicans [21]): 16 mm; zone of inhibition at 50 µg/mL (Candida albicans [22]): 22 mm; zone of inhibition at 75 µg/mL (Candida albicans [23]): 27 mm; zone of inhibition at 100 µg/mL (Candida albicans [24]): 34 mm; zone of inhibition at 25 µg/mL (Fusarium oxysporum [25]): 20 mm; zone of inhibition at 50 µg/mL (Fusarium oxysporum [26]): 24 mm; zone of inhibition at 75 µg/mL (Fusarium oxysporum [27]): 29 mm; zone of inhibition at 100 µg/mL (Fusarium oxysporum [28]): 35 mm; MIC (Staphylococcus aureus [29]): 26 mg/L; MIC (Bacillus subtilis [30]): 25 mg/L; MIC (Escherichia coli [31]): 24 mg/L; MIC (Klebsiella pneumoniae [32]): 26 mg/L; MIC (Aspergillus niger [33]): 27 mg/L; MIC (Candida albicans [34]): 28 mg/L; MIC (Fusarium oxysporum [35]): 28 mg/L; Activity (Staphylococcus aureus [36]): Tde; IC50 (Erythrocyte): 36 mg/L |

From ChEMBL document CHEMBL4261538, “Synthesis and molecular docking studies of xanthone attached amino acids as potential antimicrobial and anti-inflammatory agents” (Medchemcomm, 2017)
